Source: PubChem BioAssay
EphB4 antag – EphB4-ephrin-B2 interaction antagonists, primary screen, biochemical, TNYL-RAW peptide probe, fluorescence polarization. Ephrin type-B receptor 4 (Homo sapiens), P54760. EphB4 LBD / TNYL-RAW-Alexa532 peptide. inhibition, % at 7 µM. 97,000 compounds, 0.15% hits. AID 720, 2007;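 active = inhibition above the screen-wide mean inhibition plus 3 SD, cut at about 15% in these data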
Target sequence (P54760 whole entry, looked up, the tested form may be a part): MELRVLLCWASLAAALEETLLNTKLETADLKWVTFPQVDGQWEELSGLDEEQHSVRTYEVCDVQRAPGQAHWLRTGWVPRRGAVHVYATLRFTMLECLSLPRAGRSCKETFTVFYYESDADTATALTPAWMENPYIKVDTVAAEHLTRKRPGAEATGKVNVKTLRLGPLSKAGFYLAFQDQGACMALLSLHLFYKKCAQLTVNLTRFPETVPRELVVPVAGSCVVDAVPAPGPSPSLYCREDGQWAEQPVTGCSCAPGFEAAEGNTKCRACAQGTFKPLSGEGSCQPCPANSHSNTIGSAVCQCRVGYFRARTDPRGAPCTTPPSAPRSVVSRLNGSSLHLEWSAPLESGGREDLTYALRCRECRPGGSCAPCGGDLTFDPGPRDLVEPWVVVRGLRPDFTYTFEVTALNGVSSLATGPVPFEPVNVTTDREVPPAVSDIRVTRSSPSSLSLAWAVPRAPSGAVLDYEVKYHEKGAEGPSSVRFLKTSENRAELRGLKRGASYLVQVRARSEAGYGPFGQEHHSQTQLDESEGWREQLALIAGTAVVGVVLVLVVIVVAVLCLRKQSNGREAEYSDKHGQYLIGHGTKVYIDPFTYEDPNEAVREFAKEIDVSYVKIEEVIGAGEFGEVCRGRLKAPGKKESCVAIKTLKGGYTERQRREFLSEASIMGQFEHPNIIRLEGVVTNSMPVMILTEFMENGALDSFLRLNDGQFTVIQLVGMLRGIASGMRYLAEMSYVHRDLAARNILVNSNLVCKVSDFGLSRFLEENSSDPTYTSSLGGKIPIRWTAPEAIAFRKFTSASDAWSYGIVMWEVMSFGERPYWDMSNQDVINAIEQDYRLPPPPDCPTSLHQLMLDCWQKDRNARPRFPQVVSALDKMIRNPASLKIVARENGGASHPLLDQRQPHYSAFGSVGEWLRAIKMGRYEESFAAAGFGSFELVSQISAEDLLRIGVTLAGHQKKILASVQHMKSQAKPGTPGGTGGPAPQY
S1P2 ag – S1P2 receptor agonists, primary screen, cell-based; Sphingosine 1-phosphate receptor 2 (Homo sapiens), O95136; S1P2-expressing cell line, agonist reporter read-out; activation, % at 4.5 µM; 97,000 compounds, 0.46% hits; in the data active = activation above about 16%
Rev-RRE block – HIV-1 Rev-RRE binding inhibitors, primary screen, biochemical, FRET, protein-RNA interaction; P05866; Rev peptide-RRE RNA binding; inhibition, % at 8 µM; 97,000 compounds, 0.79% hits;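 active = inhibition above the screen-wide mean plus 3 SD, cut at about 35% in these data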
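Assay system: labelled RRE RNA duplex and labelled Rev peptide / Medium: HEPES pH 7.5 salt buffer with EDTA / Reagent: labelled Rev peptide / Schedule: 5 + 15 min at 25 °C / Signal: FRET, excitation 480 nm, emission 540 nm donor and 671 nm acceptor / Benchmarks: DMSO and neomycin B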
GALR2 blocker – GALR2 antagonists in receptor-expressing cells, primary screen; Galanin receptor type 2 (Homo sapiens), O43603; antagonist mode; inhibition, % at 4 µM; 140,000 compounds, 0.39% hits; AID 828, 2007;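 note: cells stimulated with galanin 1-16 at roughly its EC80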
S1P2 antag – human S1P2 receptor antagonists, primary screen, cell-based | Sphingosine 1-phosphate receptor 2 (Homo sapiens), O95136 | cell-based S1P2 antagonist assay, inhibition at 5 uM | inhibition, % at 5 µM | 97,000 compounds, 0.21% hits | AID 736, 2007; in the data active = inhibition above about 45%;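 note: CRE beta-lactamase reporter cells expressing human S1P2 stimulated with S1P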
GALR2 agonist – GALR2 receptor agonists, primary screen, cell-based; Galanin receptor type 2 (Homo sapiens), O43603; 140,000 compounds, 0.48% hits; GALR2-expressing cells, agonist activation read-out; AID 803, 2007; activation, % (concentration not given with the values); in the data active = activation above about 5%, passing the limit was not always enough
GALR2 ant conf – GALR2 antagonists, retest of hits, confirmation, cell-based; inhibition, % at 4 µM; shares compounds with GALR2 blocker; AID 866, 2007; 480 compounds, 60% hits; GALR2-expressing cells, antagonist mode, inhibition;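 note: cells stimulated with galanin at about its EC80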
BLA inh counter – inhibitors of NFAT-driven beta-lactamase reporter, confirmation, counter-screen for GALR2 antagonist project, CHO NFAT-bla cells, FRET readout. shares compounds with GALR2 blocker. thapsigargin-stimulated. inhibition, % at 4.2 µM. 480 compounds, 36% hits;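 active = inhibition above the mean inhibition across tested compounds plus 3 SD, cut at about 27% in these data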
Each line names hits and unclear results; the compound was inactive in the other large screens (follow-up assays come after a bar, where shown). The list is not random: actives were taken first. Their share in the collection is about 1.7%. Cut-off read from the data, not from the text of the source, unless noted: active = inhibition above about 27%; inactive = the rest.

Cc1cccc2sc(NC(=O)C3CCN(S(=O)(=O)c4cc([N+](=O)[O-])ccc4Cl)CC3)nc12	GALR2 blocker 27 (no result: EphB4 antag, S1P2 ag, Rev-RRE block, S1P2 antag) | GALR2 ant conf inactive | BLA inh counter inactive
CC(C)c1ccc(-c2nc(N3CCOCC3)[nH]c(=O)c2C#N)cc1	none
N#CC(C#N)=C1C=CC=CN1/C(=C\c1ccccc1Cl)C(=O)c1ccccc1	GALR2 blocker 73 (no result: EphB4 antag, S1P2 ag, Rev-RRE block, S1P2 antag) | GALR2 ant conf 89 | BLA inh counter 99
CCN(CC)S(=O)(=O)c1ccc(N/N=C/c2ccc(OC)c(OC)c2OC)nc1	none (no result: EphB4 antag, S1P2 ag, Rev-RRE block, S1P2 antag)
C=CCN1C(=O)C(Cc2ccc(OC)cc2)S/C1=N/N=C/c1ccco1 (stereo not drawn)	none
COc1ccccc1S(=O)(=O)Nc1ccc2cn[nH]c2c1	GALR2 blocker 27 (no result: EphB4 antag, S1P2 ag, Rev-RRE block, S1P2 antag) | GALR2 ant conf inactive | BLA inh counter inactive
COc1cc(C(=O)O/N=C2\C=CC(=O)C(C)=C2)cc(OC)c1OC	GALR2 blocker 77 | GALR2 ant conf 33 | BLA inh counter 44
CCOC(=O)N1CCN(c2ncnc3c2[nH]c2ccc(F)cc23)CC1	GALR2 blocker 38, S1P2 antag 58 | GALR2 ant conf 47 | BLA inh counter inactive
Cc1nc2ccccn2c1C(=O)NNS(=O)(=O)c1ccc(C(C)(C)C)cc1	GALR2 blocker 30 (no result: EphB4 antag, S1P2 ag, Rev-RRE block, S1P2 antag) | GALR2 ant conf inactive | BLA inh counter inactive
CCCSc1nc(C)nc2c1c(=O)n(C)c(=O)n2C	none
CCOC(=O)c1ccccc1N/C=C/C(=O)c1cccs1	GALR2 blocker 27 (no result: EphB4 antag, S1P2 ag, Rev-RRE block, S1P2 antag) | GALR2 ant conf 27 | BLA inh counter inactive
Cc1noc(NS(=O)(=O)c2ccc(NC(=O)c3cnc4n(c3=O)CCS4)cc2)c1C	none
Cc1nc2nc(-c3cccs3)cn2nc1C	GALR2 blocker 28 | GALR2 ant conf 31 | BLA inh counter 35
CC(=O)n1cc(Nc2ccccc2C(=O)O)c2ccccc21	none
Cc1ccccc1NC(=O)Cn1nc(-c2ccccc2)nc1-c1ccccc1	none
CCCCCCCCCCn1c2c(c(=N)c3c1CCC3)CCC2	GALR2 blocker 36, S1P2 antag 87 | GALR2 ant conf 30 | BLA inh counter 57
O=C(NC1CC1)c1ccc(CS(=O)(=O)c2c(Cl)cccc2Cl)o1	none
CCCCOc1ncnc2c1[nH]c1ccc(F)cc12	GALR2 blocker 37, S1P2 antag 63 | GALR2 ant conf 35 | BLA inh counter inactive
CCOc1cc(-c2nc(-c3ccncc3)no2)cc(OCC)c1OCC	GALR2 blocker 35 | GALR2 ant conf inactive | BLA inh counter inactive
O=S(=O)(c1cccs1)N1CCN(CC(O)COc2cc(Cl)ccc2Cl)CC1 (stereo not drawn)	none
COc1cccc(C2=CC(c3ccccc3)n3ncnc3N2)c1 (stereo not drawn)	Rev-RRE block 42, GALR2 blocker 27 | GALR2 ant conf 30 | BLA inh counter 36
CCC(=O)N1CCCc2cc(S(=O)(=O)N3CCN(c4ccccn4)CC3)ccc21	none (no result: EphB4 antag, S1P2 ag, Rev-RRE block, S1P2 antag)
Cc1onc(-c2ccccc2Cl)c1C(=O)N1CCN=C1SCc1cccnc1	none
Cc1cc(C)c2c(N)c(-c3nc4ccccc4[nH]3)sc2n1	GALR2 blocker 28 | GALR2 ant conf inactive | BLA inh counter inactive
NC(=O)c1cc2ccc(O)cc2oc1=Nc1ccccc1	none (no result: EphB4 antag, S1P2 ag, Rev-RRE block, S1P2 antag)
NC(=O)c1c(-c2ccc(Cl)cc2Cl)csc1NC(=O)Cc1ccccc1	GALR2 blocker 34 (no result: EphB4 antag, S1P2 ag, Rev-RRE block, S1P2 antag) | GALR2 ant conf 31 | BLA inh counter inactive
CC1CCC(NC(=O)C2CCN(C(=O)NC3CCCCC3)CC2)CC1 (stereo not drawn)	none
CCN(CC)S(=O)(=O)c1ccc(Cl)c(C(=O)Nc2ccc(Cl)cc2[N+](=O)[O-])c1	GALR2 blocker 28 (no result: EphB4 antag, S1P2 ag, Rev-RRE block, S1P2 antag) | GALR2 ant conf inactive | BLA inh counter inactive
